Experimental findings from ChEMBL document CHEMBL2417460, “Synthesis and biological evaluation of berberine-thiophenyl hybrids as multi-functional agents: Inhibition of acetylcholinesterase, butyrylcholinesterase, and Aβ aggregation and antioxidant activity” (Bioorg Med Chem, 2013) are described below.

Activity calls are given as the source filed them. The rule behind the calls is not given here.

By inhibition is commonly meant the relative decrease from the control value, in per cent. Read a high inhibition as a response far below the control. The term Ki denotes the equilibrium dissociation constant of an inhibitor or competing ligand from its target. Usually IC50 stands for the point on the concentration scale where inhibition reaches its midpoint.

Test [1] concerns the target Amyloid-beta precursor protein (Homo sapiens) (UniProt P05067). The experiment in a line: Inhibition of amyloid beta (1-42) (unknown origin) aggregation at 20 uM after 48 hrs by thioflavin-T based fluorimetric assay relative to control. The method in brief: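 HFIP-pretreated Aβ1–42 was resolubilised in 50 mM phosphate buffer, pH 7.4, and incubated at 37 °C for 48 h (50 μM final peptide) with or without compound at 20 μM. Samples were diluted into 50 mM glycine–NaOH, pH 8.0, containing thioflavin T and scanned for 300 s (ex 450/em 485 nm). Plateau values were averaged after subtracting ThT background.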

For test [2], the target named is T1, Acetylcholinesterase (Electrophorus electricus, UniProt O42275). The experiment in a line: Mixed-type inhibition of electric eel AChE using acetylthiocholine chloride as substrate by Lineweaver-Burk plot analysis. The method in brief: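 Electric eel AChE was pre-incubated with inhibitor at 37 °C for 15 min in 0.1 M phosphate buffer, pH 8.0, with DTNB, then substrate was added. Absorbance at 412 nm was followed at 60 s intervals at 37 °C. Reciprocal plots of initial velocity versus substrate concentration defined the inhibition type.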
T1 sequence (O42275 whole entry): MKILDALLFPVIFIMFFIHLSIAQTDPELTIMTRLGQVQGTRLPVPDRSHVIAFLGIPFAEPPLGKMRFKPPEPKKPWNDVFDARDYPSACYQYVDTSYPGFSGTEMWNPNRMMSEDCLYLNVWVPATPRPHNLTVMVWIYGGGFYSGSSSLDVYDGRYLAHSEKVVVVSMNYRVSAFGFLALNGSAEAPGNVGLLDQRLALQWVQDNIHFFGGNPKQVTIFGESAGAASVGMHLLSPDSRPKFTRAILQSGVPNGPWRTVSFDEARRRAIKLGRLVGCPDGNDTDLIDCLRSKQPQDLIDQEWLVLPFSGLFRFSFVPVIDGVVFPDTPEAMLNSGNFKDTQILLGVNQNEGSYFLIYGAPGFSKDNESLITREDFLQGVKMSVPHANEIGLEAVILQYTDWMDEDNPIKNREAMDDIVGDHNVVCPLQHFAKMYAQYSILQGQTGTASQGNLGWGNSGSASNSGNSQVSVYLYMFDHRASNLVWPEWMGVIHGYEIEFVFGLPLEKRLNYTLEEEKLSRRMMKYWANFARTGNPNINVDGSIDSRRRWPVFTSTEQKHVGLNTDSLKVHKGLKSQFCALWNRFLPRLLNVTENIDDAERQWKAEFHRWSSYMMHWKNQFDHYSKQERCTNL

Test [3] concerns the target T1, Acetylcholinesterase. Nature of the test: Inhibition of electric eel AChE using acetylthiocholine chloride as substrate preincubated for 15 mins prior to substrate addition by Ellman's method. On the technique in general: Ellman's reagent forms a yellow product with free thiols.
Test [4] in a line: Antioxidant activity assessed as ratio of umol of trolox equivalent to umol of compound after 10 mins by oxygen radical absorbance capacity-fluorescein assay. The format is functional. The method in brief: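 Fluorescein 300 nM final was preincubated with antioxidant for 10 min at 37 °C, then AAPH was added to 12 mM final. Fluorescence (ex 485/em 535 nm) was read every 60 s for 4 h. Samples were run at […] against a Trolox calibration and an FL+AAPH blank in phosphate buffer. Results are expressed as Trolox equivalents, with mixtures in triplicate and ≥3 independent runs.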

Test [5] is described as follows: Antioxidant activity assessed as H2O2 scavenging activity at 100 uM after 72 hrs by spectrophotometric analysis. The format is functional. The essentials:
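Compound solution was added to H2O2 (0.1 mM) in 0.1 M phosphate buffer, pH 7.4, and incubated for 72 h at 37 °C. Phenol red (0.2 mg/mL) plus horseradish peroxidase (0.4 mg/mL) was added; after 15 min, 1 M NaOH was added and absorbance read at 610 nm. Percent H2O2 reduction = (A_H2O2 − A_sample)/A_H2O2 × 100, with the control holding acetone and no compound.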

Test [6] can be described thus: Antioxidant activity assessed as H2O2 scavenging activity measured as compound remaining at 100 uM after 72 hrs by LC/MS analysis. The format is functional.

Sequence of Amyloid-beta precursor protein (Homo sapiens) (P05067 whole entry): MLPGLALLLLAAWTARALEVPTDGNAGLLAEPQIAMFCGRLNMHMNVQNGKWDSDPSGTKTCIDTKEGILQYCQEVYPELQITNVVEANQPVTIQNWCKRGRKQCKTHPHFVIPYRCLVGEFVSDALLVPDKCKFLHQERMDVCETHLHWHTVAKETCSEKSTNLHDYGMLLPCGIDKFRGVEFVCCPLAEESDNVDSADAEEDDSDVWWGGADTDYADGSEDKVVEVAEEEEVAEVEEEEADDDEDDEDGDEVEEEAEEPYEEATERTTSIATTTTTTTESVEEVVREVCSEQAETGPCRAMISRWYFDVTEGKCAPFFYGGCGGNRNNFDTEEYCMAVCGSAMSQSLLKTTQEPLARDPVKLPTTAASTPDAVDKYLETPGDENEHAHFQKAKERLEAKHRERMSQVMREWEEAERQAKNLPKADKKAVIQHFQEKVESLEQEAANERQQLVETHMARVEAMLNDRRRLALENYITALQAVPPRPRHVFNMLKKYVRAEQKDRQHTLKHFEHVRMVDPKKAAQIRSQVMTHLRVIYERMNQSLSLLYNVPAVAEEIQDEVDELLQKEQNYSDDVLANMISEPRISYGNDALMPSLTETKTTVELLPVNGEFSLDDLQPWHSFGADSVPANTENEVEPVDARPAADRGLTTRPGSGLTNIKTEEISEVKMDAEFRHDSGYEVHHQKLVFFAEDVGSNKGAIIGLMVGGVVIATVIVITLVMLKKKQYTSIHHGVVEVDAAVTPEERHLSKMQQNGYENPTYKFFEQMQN

With `COc1ccc2cc3[n+](cc2c1OCCSc1ccccc1Cl)CCc1cc2c(cc1-3)OCO2`, the inhibition in test [1] turned out to be 65.1%. Also, the Ki at Acetylcholinesterase [2] turned out to be 18 nM. Also, the IC50 at Acetylcholinesterase [3] turned out to be 42 nM. Further, the Activity in test [4] was 0.75 equiv.

In test [1], `Oc1ccc(/C=C/c2cc(O)cc(O)c2)cc1` came in with an inhibition of 61.1%.

As for `COc1ccc2cc3[n+](cc2c1OCCCCCSc1ccccc1)CCc1cc2c(cc1-3)OCO2`, the IC50 against Acetylcholinesterase [3] was 543 nM. The Activity in test [4] amounted to 0.89 equiv.

In test [1], `COc1ccc2cc3[n+](cc2c1OCCSc1ccc(C)cc1)CCc1cc2c(cc1-3)OCO2` showed an inhibition of 70%. Further, the IC50 against Acetylcholinesterase [3] turned out to be 299 nM. Further, in test [4], the Activity was 1.86 equiv.

`COc1ccc2cc3[n+](cc2c1OCCCCSc1ccccc1)CCc1cc2c(cc1-3)OCO2` registered an inhibition in test [1] of 69.1%. Moreover, the midpoint of inhibition on Acetylcholinesterase [3], the IC50, lay at 192 nM. Also, the Activity in test [4] was 0.95 equiv.

For `CCc1ccccc1SCCOc1c(OC)ccc2cc3[n+](cc12)CCc1cc2c(cc1-3)OCO2`, in test [1], the inhibition is 74.8%. The same molecule had an IC50 at Acetylcholinesterase [3] of 83 nM. Moreover, the Activity in test [4] is 1.01 equiv.

In test [1], `COc1ccc2cc3[n+](cc2c1OC)CCc1cc2c(cc1-3)OCO2` gave an inhibition of 35.5%. For the same molecule, the Activity in test [4] stood at 0.4 equiv.

For the molecule `COc1ccc2cc3[n+](cc2c1OCCSc1cccc(C)c1)CCc1cc2c(cc1-3)OCO2`, in test [1], the inhibition is 72.3%. Besides, the IC50 against Acetylcholinesterase [3] turned out to be 207 nM. Moreover, in test [4], the Activity came out at 1.32 equiv.

With `COc1ccc2cc3[n+](cc2c1OCCCCCCSc1ccccc1)CCc1cc2c(cc1-3)OCO2`, the IC50 against Acetylcholinesterase [3] came out at 972 nM. The Activity in test [4] turned out to be 0.77 equiv.

`COc1ccc2cc3[n+](cc2c1OCCCSc1ccccc1)CCc1cc2c(cc1-3)OCO2`: in test [1], the inhibition worked out at 70.6%. Moreover, 257 nM corresponded to half-maximal inhibition against Acetylcholinesterase [3] (IC50). In test [4], the Activity came out at 0.94 equiv.

In test [1], `COc1ccccc1SCCOc1c(OC)ccc2cc3[n+](cc12)CCc1cc2c(cc1-3)OCO2` had an inhibition of 76.8%. On Acetylcholinesterase [3], this molecule showed an IC50 of 151 nM. Moreover, the Activity in test [4] turned out to be 1.94 equiv.

In the case of `COc1ccc2cc3[n+](cc2c1OCCSc1ccccc1F)CCc1cc2c(cc1-3)OCO2`, the inhibition in test [1] stood at 73.3%. In addition, the IC50 at Acetylcholinesterase [3] worked out at 87 nM. The Activity in test [4] was 1.15 equiv.

With `COc1ccc2cc3[n+](cc2c1OCCSc1ccc(Cl)cc1)CCc1cc2c(cc1-3)OCO2`, the IC50 against Acetylcholinesterase [3] is 484 nM. The Activity in test [4] stood at 0.82 equiv.

In the case of `COc1ccc2cc3[n+](cc2c1OCCSc1ccccc1C)CCc1cc2c(cc1-3)OCO2`, the inhibition in test [1] was 73.4%. This molecule also displayed a Ki on Acetylcholinesterase [2] of 71 nM. Further, the result in test [5] and in test [6] was Active. Besides, the IC50 at Acetylcholinesterase [3] amounted to 77 nM. The Activity in test [4] was 1.11 equiv.

On Acetylcholinesterase [3], `COc1ccc2cc3[n+](cc2c1OCCSc1cccc(Cl)c1)CCc1cc2c(cc1-3)OCO2` yielded an IC50 of 233 nM. The Activity in test [4] came to 0.47 equiv.

In turn, `COc1ccc2cc3[n+](cc2c1OCCSc1ccccc1)CCc1cc2c(cc1-3)OCO2` came in with an inhibition in test [1] of 70.4%. Moreover, on Acetylcholinesterase [3], half-maximal inhibition (IC50) required 177 nM. For the same molecule, the Activity in test [4] came to 0.89 equiv.
